In ChEMBL document CHEMBL1137710, “Synthesis and in vitro antitumor activity of new quinoxaline derivatives” (2009):

Columns and labels:
Assay type in all cases: functional
T47D = test: Growth inhibition of human T47D cells after 48 hrs by sulforhodamine B assay
Summary of the method: (§1)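 Run in the NCI 60-human-tumour-cell-line panel, tested over a 5-log dose range. Dose–response curves gave three values per cell line, each as a log10 molar concentration: GI50 (50% inhibition of net cell growth), TGI (total inhibition of net growth) and LC50 (50% net cell death). The mean graph midpoint is the arithmetic mean over all lines, with insensitive lines entered at the highest concentration tested.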

HOP-62 = test: Growth inhibition of human HOP62 cells after 48 hrs by sulforhodamine B assay; settings: HOP-62, 48 h
Summary of the method: (§2)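 NCI 60-human-tumor-cell-line panel, with compounds tested over a 5-log dose range. Values are taken from dose-response curves as log10 molar concentrations: GI50 is 50% net growth inhibition, TGI is total growth inhibition, and LC50 is 50% net cell death.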

HOP-92 = test: Growth inhibition of human HOP92 cells after 48 hrs by sulforhodamine B assay; settings: HOP-92, 48 h; summary of the method: as §2
786-0 = test: Growth inhibition of human 786-0 cells after 48 hrs by sulforhodamine B assay; settings: 786-0, 48 h; summary of the method: as §2
OVCAR-3 = test: Growth inhibition of human OVCAR-3 cells after 48 hrs by sulforhodamine B assay; settings: OVCAR-3, 48 h; summary of the method: as §2
NCI-H460 = test: Growth inhibition of human NCI-H460 cells after 48 hrs by sulforhodamine B assay; settings: NCI-H460, 48 h; summary of the method: as §2
TK-10 = test: Growth inhibition of human TK10 cells after 48 hrs by sulforhodamine B assay; settings: TK-10, 48 h; summary of the method: as §1
SK-OV-3 = test: Growth inhibition of human SKOV3 cells after 48 hrs by sulforhodamine B assay; settings: SK-OV-3, 48 h; summary of the method: as §2
MDA-MB-231 = test: Growth inhibition of human MDA-MB-231 cells after 48 hrs by sulforhodamine B assay; settings: MDA-MB-231, 48 h; summary of the method: as §2
HL-60(TB) = test: Growth inhibition of human HL-60(TB) cells after 48 hrs by sulforhodamine B assay; settings: HL-60, 48 h
Summary of the method: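 Tested only on compounds active in a three-line prescreen, in the NCI 60-human-tumour-cell-line panel over a 5-log dose range. Values come from dose–response curves as log10 molar GI50, the concentration inhibiting 50% net cell growth. Log10 TGI (total growth inhibition) and log10 LC50 (50% net cell death) were derived too. Mean graph midpoints include insensitive lines at the highest concentration tested.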

KM12 = test: Growth inhibition of human KM12 cells after 48 hrs by sulforhodamine B assay; settings: KM12, 48 h; summary of the method: as §2
CAKI-1 = test: Growth inhibition of human Caki1 cells after 48 hrs by sulforhodamine B assay; settings: CAKI-1, 48 h; summary of the method: as §2
UO-31 = test: Growth inhibition of human UO31 cells after 48 hrs by sulforhodamine B assay; settings: UO-31, 48 h; summary of the method: as §1
NCI-H522 = test: Growth inhibition of human NCI-H522 cells after 48 hrs by sulforhodamine B assay; settings: NCI-H522, 48 h; summary of the method: as §2
K562 = test: Growth inhibition of human K562 cells after 48 hrs by sulforhodamine B assay; settings: K562, 48 h; summary of the method: as §2
SF-539 = test: Growth inhibition of human SF539 cells after 48 hrs by sulforhodamine B assay; settings: SF-539, 48 h; summary of the method: as §2
Malme-3M = test: Growth inhibition of human MALME-3M cells after 48 hrs by sulforhodamine B assay; summary of the method: as §2
EKVX = test: Growth inhibition of human EKVX cells after 48 hrs by sulforhodamine B assay; summary of the method: as §2
BT-549 = test: Growth inhibition of human BT549 cells after 48 hrs by sulforhodamine B assay; settings: BT-549, 48 h; summary of the method: as §2
NCI/ADR-RES = test: Growth inhibition of human NCI/ADR-RES cells after 48 hrs by sulforhodamine B assay; summary of the method: as §2
UACC-62 = test: Growth inhibition of human UACC62 cells after 48 hrs by sulforhodamine B assay; settings: UACC-62, 48 h; summary of the method: as §1
HCT-15 = test: Growth inhibition of human HCT15 cells after 48 hrs by sulforhodamine B assay; settings: HCT-15, 48 h; summary of the method: as §2
NCI-H226 = test: Growth inhibition of human NCI-H226 cells after 48 hrs by sulforhodamine B assay; settings: NCI-H226, 48 h; summary of the method: as §2
HT-29 = test: Growth inhibition of human HT-29 cells after 48 hrs by sulforhodamine B assay; settings: HT-29, 48 h; summary of the method: as §2
CCRF-CEM = test: Growth inhibition of human CCRF-CEM cells after 48 hrs by sulforhodamine B assay; summary of the method: as §2
OVCAR-4 = test: Growth inhibition of human OVCAR4 cells after 48 hrs by sulforhodamine B assay; settings: OVCAR-4, 48 h; summary of the method: as §2
M14 = test: Growth inhibition of human M14 cells after 48 hrs by sulforhodamine B assay; settings: M14, 48 h; summary of the method: as §2
[1] = read-out: pLC50 (the source's name) (converted)

COc1ccc(CNc2nc3cc(N)cc(N)c3nc2-c2ccccc2)cc1OC
GI50 (T47D): 4.47 µM | CC50 (T47D; [1]): > 100 µM | TGI (T47D; read-out: pTGI (converted)): > 100 µM | GI50 (HOP-62): 18.2 µM | LC50 (HOP-62): 64.6 µM | TGI (HOP-62; read-out: pTGI (converted)): 34.7 µM | GI50 (HOP-92): 13.5 µM | LC50 (50% net cell death) (HOP-92): 66.1 µM | TGI (HOP-92; read-out: pTGI (converted)): 29.5 µM | GI50 (786-0): 15.5 µM | CC50 (786-0; [1]): 75.9 µM | TGI (786-0; read-out: pTGI (converted)): 34.7 µM | GI50 (OVCAR-3): 1.32 µM | CC50 (OVCAR-3; [1]): 8.51 µM | TGI (OVCAR-3; read-out: pTGI (converted)): 3.31 µM | GI50 (NCI-H460): 24 µM | LC50 (50% net cell kill) (NCI-H460): > 100 µM | TGI (NCI-H460; read-out: pTGI (converted)): 91.2 µM | GI50 (TK-10): 16.6 µM | CC50 (TK-10; [1]): 64.6 µM | TGI (TK-10; read-out: pTGI (converted)): 32.4 µM | GI50 (SK-OV-3): 21.9 µM | CC50 (SK-OV-3; [1]): > 100 µM | TGI (SK-OV-3; read-out: pTGI (converted)): 46.8 µM | GI50 (MDA-MB-231): 11.2 µM | CC50 (MDA-MB-231; [1]): 79.4 µM | TGI (MDA-MB-231; read-out: pTGI (converted)): 29.5 µM | GI50 (HL-60(TB)): 3.16 µM | LC50 (HL-60(TB)): > 100 µM | TGI (HL-60(TB); read-out: pTGI (converted)): 81.3 µM | GI50 (KM12): 13.2 µM | LC50 (50% net cell kill) (KM12): 72.4 µM | TGI (KM12; read-out: pTGI (converted)): 30.9 µM | GI50 (CAKI-1): 11.2 µM | CC50 (CAKI-1; [1]): 53.7 µM | TGI (CAKI-1; read-out: pTGI (converted)): 24.5 µM | GI50 (UO-31): 13.5 µM | CC50 (UO-31; [1]): > 100 µM | TGI (UO-31; read-out: pTGI (converted)): 45.7 µM | GI50 (NCI-H522): 2.69 µM | LC50 (NCI-H522): 63.1 µM | TGI (NCI-H522; read-out: pTGI (converted)): 6.31 µM | GI50 (K562): 6.03 µM | LC50 (K562): > 100 µM | TGI (K562; read-out: pTGI (converted)): > 100 µM | GI50 (SF-539): 20 µM | LC50 (SF-539): > 100 µM | TGI (SF-539; read-out: pTGI (converted)): 45.7 µM | GI50 (Malme-3M): 5.62 µM | CC50 (Malme-3M; [1]): 47.9 µM | TGI (Malme-3M; read-out: pTGI (converted)): 18.6 µM | GI50 (EKVX): 5.89 µM | LC50 (50% net cell kill) (EKVX): > 100 µM | TGI (EKVX; read-out: pTGI (converted)): 30.2 µM | GI50 (BT-549): 13.5 µM | CC50 (BT-549; [1]): 79.4 µM | TGI (BT-549; read-out: pTGI (converted)): 32.4 µM | GI50 (NCI/ADR-RES): 17.8 µM | CC50 (NCI/ADR-RES; [1]): > 100 µM | TGI (NCI/ADR-RES; read-out: pTGI (converted)): 66.1 µM | GI50 (UACC-62): 12.9 µM | CC50 (UACC-62; [1]): 53.7 µM | TGI (UACC-62; read-out: pTGI (converted)): 26.3 µM | GI50 (HCT-15): 30.2 µM | LC50 (HCT-15): > 100 µM | TGI (HCT-15; read-out: pTGI (converted)): > 100 µM | GI50 (NCI-H226): 14.5 µM | LC50 (NCI-H226): 64.6 µM | TGI (NCI-H226; read-out: pTGI (converted)): 30.9 µM | GI50 (HT-29): 1.86 µM | LC50 (HT-29): > 100 µM | TGI (HT-29; read-out: pTGI (converted)): 24.5 µM | GI50 (CCRF-CEM): 3.47 µM | LC50 (CCRF-CEM): > 100 µM | TGI (CCRF-CEM; read-out: pTGI (converted)): 70.8 µM | GI50 (OVCAR-4): 2.69 µM | CC50 (OVCAR-4; [1]): 52.5 µM | TGI (OVCAR-4; read-out: pTGI (converted)): 7.41 µM | GI50 (M14): 4.27 µM | CC50 (M14; [1]): 33.9 µM | TGI (M14; read-out: pTGI (converted)): 7.76 µM
